Assay results from ChEMBL document CHEMBL3414479, “Structure-based lead optimization and biological evaluation of BAX direct activators as novel potential anticancer agents” (J Med Chem, 2015).
Activity calls are given as the source filed them. The rule behind the calls is not given here.

What was measured:
MEF [1] = assay: Induction of apoptosis in Bax-deficient MEF assessed as appearance of fragmented nuclei and cell membrane blebbing at 15 uM after 24 hrs by DAPI staining; format: functional, cell-based; conditions: Mus musculus
Method in brief: (§1)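 MEF wild-type or knockout clones (Bcl2, Bad, Bid, Bak, Bax, Bax/Bak) treated 24 h with compound (15 µM for single-concentration data) or 0.1% DMSO vehicle; apoptosis scored by fragmented nuclei and membrane blebbing. EC50 values are means of three experiments with s.d.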

MEF [2] = assay: Induction of apoptosis in Bcl2-deficient MEF assessed as appearance of fragmented nuclei and cell membrane blebbing at 15 uM after 24 hrs by DAPI staining; format: functional, cell-based; conditions: Mus musculus; method in brief: as §1
Bcl-2-like protein 1 = Bcl-2-like protein 1 (Homo sapiens, UniProt Q07817); assay: Displacement of FITC-BIM from recombinant human Bcl-XL expressed in Escherichia coli after 30 mins by fluorescence polarization assay
Method in brief: (§2)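 Fluorescence polarization competition: serial compound dilutions in 20 mM Hepes-KOH pH 7.4, 150 mM NaCl with 50 nM FITC-BIM; after 5 min, E. coli-expressed recombinant protein added at 1 µM; polarization read after 30 min incubation. Triplicates; Ki from nonlinear regression of competitive binding curves.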

MEF [3] = assay: Induction of apoptosis in Bak-deficient MEF assessed as appearance of fragmented nuclei and cell membrane blebbing at 15 uM after 24 hrs by DAPI staining; format: functional, cell-based; conditions: Mus musculus; method in brief: as §1
MEF [4] = assay: Induction of apoptosis in Bax/Bak-deficient MEF assessed as appearance of fragmented nuclei and cell membrane blebbing at 15 uM after 24 hrs by DAPI staining; format: functional, cell-based; conditions: Mus musculus; method in brief: as §1
MEF [5] = assay: Induction of apoptosis in MEF assessed as appearance of fragmented nuclei and cell membrane blebbing at 15 uM after 24 hrs by DAPI staining; format: functional, cell-based; conditions: Mus musculus; method in brief: as §1
MEF [6] = assay: Induction of apoptosis in Bid-deficient MEF assessed as appearance of fragmented nuclei and cell membrane blebbing at 15 uM after 24 hrs by DAPI staining; format: functional, cell-based; conditions: Mus musculus; method in brief: as §1
[7] = molecular target: Apoptosis regulator Bcl-2 (Homo sapiens, UniProt P10415); assay: Displacement of FITC-BIM from recombinant human Bcl-2 expressed in Escherichia coli after 30 mins by fluorescence polarization assay; method in brief: as §2
MEF [8] = assay: Induction of apoptosis in Bad-deficient MEF assessed as appearance of fragmented nuclei and cell membrane blebbing at 15 uM after 24 hrs by DAPI staining; format: functional, cell-based; conditions: Mus musculus; method in brief: as §1
[9] = Cytotoxicity against C57BL/6J mouse primary splenocytes assessed as effect on apoptosis rate at 10 uM after 72 hrs by DAPI staining; format: cell-based; conditions: splenocyte
Method in brief: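 Primary splenocytes exposed 72 hours to 10 µM; apoptosis rate determined by counting apoptotic nuclei; mean with s.d. reported.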

MEF [10] = assay: Induction of apoptosis in MEF assessed as appearance of cell membrane blebbing at 15 uM after 24 hrs by DAPI staining in presence of caspase inhibitor Ac-DEVD-CHO; format: functional, cell-based; conditions: Mus musculus
Method in brief: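 MEF cells treated 24 h at 15 µM in presence of caspase inhibitor Ac-DEVD-CHO (10 µM); cell membrane blebbing assessed by microscopy.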

Mus musculus [11] = assay: Toxicity in C57BL/6J mouse allografted with mouse LLC1 cells assessed as change in body weight at 1 mg/kg, ip qd administered from day 14 to 17 post tumor implantation measured during compound dosing; format: organism-based; set-up: dose 1 mg/kg, route intraperitoneal; conditions: in vivo
Mus musculus [12] = assay: In vivo activation of Bax in mouse LLC1 cells allografted in C57BL/6J mouse at 1 mg/kg, ip qd administered from day 14 to 17 post tumor implantation measured on day 17 by immunoprecipitation assay; format: functional, organism-based; set-up: dose 1 mg/kg
Method in brief: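 Mice carrying tail-vein-injected LLC1 lung tumors received 1 mg/kg intraperitoneally once daily days 14–17 (vehicle 1% DMSO); on day 17 lung lysates were immunoprecipitated with conformation-specific anti-BAX 6A7 antibody to detect activated BAX.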

[13] = test system: Lewis lung carcinoma cell line; assay: (§3) Antitumor activity against mouse LLC1 cells allografted in C57BL/6J mouse assessed as reduction of tumor lesions at 1 mg/kg, ip qd administered from day 14 to 17 post tumor implantation measured on day 17 by hematoxylin and eosin staining-based microscopic analysis; format: functional, organism-based; set-up: dose 1 mg/kg
Method in brief: (§4)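 LLC1 cells injected via tail vein on day 0; from day 14 to day 17 mice given intraperitoneal injection once daily at 1 mg/kg, vehicle 1% DMSO; euthanized day 17. Lungs inspected visually, and H&E-stained lung sections scored as tumor burden to lung area ratio versus vehicle controls.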

MEF [14] = assay: Induction of apoptosis in Bax-deficient MEF assessed as appearance of fragmented nuclei and cell membrane blebbing after 24 hrs by DAPI staining; format: functional, cell-based; conditions: Mus musculus; method in brief: as §1
MEF [15] = assay: Induction of apoptosis in wild-type MEF assessed as appearance of fragmented nuclei and cell membrane blebbing after 24 hrs by DAPI staining; format: functional, cell-based; conditions: Mus musculus; method in brief: as §1
MEF [16] = assay: Induction of apoptosis in Bad-deficient MEF assessed as appearance of fragmented nuclei and cell membrane blebbing after 24 hrs by DAPI staining; format: functional, cell-based; conditions: Mus musculus; method in brief: as §1
MEF [17] = assay: Induction of apoptosis in Bak-deficient MEF assessed as appearance of fragmented nuclei and cell membrane blebbing after 24 hrs by DAPI staining; format: functional, cell-based; conditions: Mus musculus; method in brief: as §1
Mus musculus [18] = species: Mus musculus; assay: Toxicity in C57BL/6J mouse assessed as effect on lung; format: organism-based; conditions: in vivo
Mus musculus [19] = species: Mus musculus; assay: Toxicity in C57BL/6J mouse assessed as effect on heart; format: organism-based; conditions: in vivo
Mus musculus [20] = assay: Toxicity in C57BL/6J mouse allografted with mouse LLC1 cells assessed as evidence of behavioral side effect at 1 mg/kg, ip qd administered from day 14 to 17 post tumor implantation measured during compound dosing; format: organism-based; set-up: dose 1 mg/kg, route intraperitoneal; conditions: in vivo
Mus musculus [21] = assay: Toxicity in C57BL/6J mouse allografted with mouse LLC1 cells assessed as evidence of gross toxicity at 1 mg/kg, ip qd administered from day 14 to 17 post tumor implantation measured during compound dosing; format: organism-based; set-up: dose 1 mg/kg, route intraperitoneal; conditions: in vivo
Mus musculus [22] = species: Mus musculus; assay: Toxicity in C57BL/6J mouse assessed as effect on femoral muscle; format: organism-based, Muscle tissue; conditions: in vivo
[23] = test system: Lewis lung carcinoma cell line; assay: as §3, with “decrease in ratio” for “reduction”, “burden to lung area” for “lesions”, “analysis relative to control” for “analysis”; format: functional; set-up: scale not given: the % may be the effect or the level left; conditions: route intraperitoneal; method in brief: as §4
Mus musculus [24] = assay: Toxicity in C57BL/6J mouse allografted with mouse LLC1 cells assessed as mortality at 1 mg/kg, ip qd administered from day 14 to 17 post tumor implantation measured during compound dosing; format: organism-based; set-up: dose 1 mg/kg, route intraperitoneal; conditions: in vivo
MEF [25] = assay: Induction of apoptosis in Bcl2-deficient MEF assessed as appearance of fragmented nuclei and cell membrane blebbing after 24 hrs by DAPI staining; format: functional, cell-based; conditions: Mus musculus; method in brief: as §1
MEF [26] = assay: Induction of apoptosis in Bax/Bak-deficient MEF assessed as appearance of fragmented nuclei and cell membrane blebbing after 24 hrs by DAPI staining; format: functional, cell-based; conditions: Mus musculus; method in brief: as §1
MEF [27] = assay: Induction of apoptosis in Bid-deficient MEF assessed as appearance of fragmented nuclei and cell membrane blebbing after 24 hrs by DAPI staining; format: functional, cell-based; conditions: Mus musculus; method in brief: as §1

Sequence of Bcl-2-like protein 1 (Q07817 whole entry): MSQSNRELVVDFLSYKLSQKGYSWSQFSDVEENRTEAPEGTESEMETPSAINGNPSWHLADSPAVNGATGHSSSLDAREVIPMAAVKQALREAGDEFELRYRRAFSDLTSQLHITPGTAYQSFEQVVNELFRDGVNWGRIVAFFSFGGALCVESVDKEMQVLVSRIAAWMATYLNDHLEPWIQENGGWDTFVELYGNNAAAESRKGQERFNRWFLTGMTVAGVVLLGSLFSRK
Sequence of Apoptosis regulator Bcl-2 (P10415 whole entry, the tested form may be a part): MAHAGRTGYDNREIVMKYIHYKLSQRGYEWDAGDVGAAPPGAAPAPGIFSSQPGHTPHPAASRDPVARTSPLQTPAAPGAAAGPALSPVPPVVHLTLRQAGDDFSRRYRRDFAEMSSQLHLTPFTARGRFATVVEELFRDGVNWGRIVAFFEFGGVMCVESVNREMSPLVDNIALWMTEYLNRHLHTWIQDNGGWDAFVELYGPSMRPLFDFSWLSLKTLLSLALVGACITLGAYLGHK

SMILES: CCOc1ccccc1N/N=C1\C(=O)N(c2cc(O)cc(-c3ccccc3)c2)N=C1C
- Activity (MEF [1]): inactive
- Activity (MEF [2]): Active
- Ki (Bcl-2-like protein 1): > 100 µM
- Activity (MEF [3]): Active
- Activity (MEF [4]): inactive
- Activity (MEF [5]): Active
- Activity (MEF [6]): Active
- Ki [7]: > 100 µM
- Activity (MEF [8]): Active

SMILES: CCOc1ccccc1N/N=C1\C(=O)N(c2cc(O)cc(-c3cccs3)c2)N=C1C
- Ki (Bcl-2-like protein 1): > 100 µM
- Activity (MEF [4]): inactive
- Activity (MEF [5]): inactive
- Ki [7]: > 100 µM

SMILES: CC1=NN(c2cc(O)cc(-c3ccc(N(C)C)cc3)c2)C(=O)/C1=N\Nc1ccc2ccccc2c1
- Activity (MEF [1]): inactive
- Activity (MEF [2]): Active
- Ki (Bcl-2-like protein 1): 3.4 µM
- Activity (MEF [3]): Active
- Activity (MEF [4]): inactive
- Activity (MEF [5]): Active
- Activity (MEF [6]): Active
- Ki [7]: 33.9 µM
- Activity (MEF [8]): Active

SMILES: CC1=NN(c2nc(-c3ccccc3)cs2)C(=O)/C1=C/c1ccc(-c2ccccc2)cc1
- Activity (MEF [1]): Active
- Activity (MEF [2]): Active
- Ki (Bcl-2-like protein 1): 3.1 µM
- Activity (MEF [3]): Active
- Activity (MEF [4]): inactive
- Activity (MEF [5]): Active
- Activity (MEF [6]): Active
- Ki [7]: 1.6 µM
- Activity (MEF [8]): Active

SMILES: CCOc1ccccc1N/N=C1\C(=O)N(c2cc(O)cc(-c3ccncc3)c2)N=C1C
- Activity (MEF [1]): inactive
- Activity (MEF [2]): Active
- Ki (Bcl-2-like protein 1): 30.9 µM
- Activity (MEF [3]): Active
- Activity (MEF [4]): inactive
- Activity (MEF [5]): Active
- Activity (MEF [6]): Active
- Ki [7]: > 100 µM
- Activity (MEF [8]): Active

SMILES: CCOc1ccccc1N/N=C1\C(=O)N(c2cc(O)cc(-c3ccc(N(C)C)cc3)c2)N=C1C
- Activity [9]: Non-toxic
- Activity (MEF [10]): inactive
- Activity (Mus musculus [11]): Non-toxic
- Activity (Mus musculus [12]): Active
- Ki (Bcl-2-like protein 1): > 100 µM
- Activity [13]: Active
- EC50 (MEF [14]): > 50 µM
- EC50 (MEF [15]): 1.1 µM
- EC50 (MEF [16]): 0.8 µM
- EC50 (MEF [17]): 1.3 µM
- Activity (Mus musculus [18]): Non-toxic
- Activity (Mus musculus [19]): Non-toxic
- Activity (Mus musculus [20]): Non-toxic
- Ki [7]: 12 µM
- Activity (Mus musculus [21]): Non-toxic
- Activity (Mus musculus [22]): Non-toxic
- Activity [23]: 50%
- Activity (Mus musculus [24]): Non-toxic
- EC50 (MEF [25]): 0.6 µM
- EC50 (MEF [26]): > 50 µM
- EC50 (MEF [27]): 0.7 µM

SMILES: CCOc1ccccc1CC(=O)C1C(=O)N(c2nc(-c3ccccc3)cs2)N=C1C (stereo not drawn)
- Ki (Bcl-2-like protein 1): > 100 µM
- Activity (MEF [4]): inactive
- Activity (MEF [5]): inactive
- Ki [7]: > 100 µM

SMILES: CCOc1ccccc1N/N=C1\C(=O)N(c2cc(O)cc(-c3ccc(C(C)C)cc3)c2)N=C1C
- Activity (MEF [1]): Active
- Activity (MEF [2]): Active
- Ki (Bcl-2-like protein 1): 15.5 µM
- Activity (MEF [3]): Active
- Activity (MEF [4]): inactive
- Activity (MEF [5]): Active
- Activity (MEF [6]): Active
- Ki [7]: 1.9 µM
- Activity (MEF [8]): Active

SMILES: CCOc1ccccc1N/N=C1\C(=O)N(c2cc(O)cc(-c3cccc(N)c3)c2)N=C1C
- Activity (MEF [1]): Active
- Activity (MEF [2]): Active
- Ki (Bcl-2-like protein 1): > 100 µM
- Activity (MEF [3]): Active
- Activity (MEF [4]): inactive
- Activity (MEF [5]): Active
- Activity (MEF [6]): Active
- Ki [7]: > 100 µM
- Activity (MEF [8]): Active
